Measurements as given in ChEMBL document CHEMBL2177011, “Discovery, synthesis, and biological evaluation of orally active pyrrolidone derivatives as novel inhibitors of p53-MDM2 protein-protein interaction” (J Med Chem, 2012).

Key:
[1] = biological target: Tumour suppressor p53/oncoprotein Mdm2 (Homo sapiens, UniProt Q00987); assay: (§1) Inhibition of p53-MDM2 interaction after 1 hr by fluorescence polarization assay; assay type: protein assay
[2] = tested on: U2OS; assay: Antiproliferative activity against human U2OS cells expressing wild type p53 after 72 hrs by MTT assay; assay type: functional, cell-based
Procedure, shortened: (§2)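 Cells seeded at 5−6 × 10⁴ per well and cultured 24 h, then exposed in triplicate wells to a range of compound concentrations for 72 h, with 0.1% DMSO as control. MTT (5 mg/mL solution) was added for 4 h at 37 °C, formazan dissolved in DMSO, absorbance read at 570 nm. Drug-free wells served as blanks; IC50 calculated.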

[3] = tested on: A549; assay: Antiproliferative activity against human A549 cells expressing wild type p53 after 72 hrs by MTT assay; assay type: functional, cell-based; procedure, shortened: as §2
[4] = tested on: NCI-H1299; assay: Antiproliferative activity against p53 deficient human NCI-H1299 cells after 72 hrs by MTT assay; assay type: functional, cell-based; settings: NCI-H1299, 72 h; procedure, shortened: as §2
[5] = tested on: SAOS-2; assay: Antiproliferative activity against p53 deficient human Saos2 cells after 72 hrs by MTT assay; assay type: functional, cell-based; settings: SAOS-2, 72 h; procedure, shortened: as §2
[6] = biological target: Tumour suppressor p53/oncoprotein Mdm2 (Homo sapiens, UniProt P04637+Q00987); assay: as §1; assay type: protein assay
Sequence of Tumour suppressor p53/oncoprotein Mdm2 (Homo sapiens, UniProt P04637+Q00987) (P04637 whole entry): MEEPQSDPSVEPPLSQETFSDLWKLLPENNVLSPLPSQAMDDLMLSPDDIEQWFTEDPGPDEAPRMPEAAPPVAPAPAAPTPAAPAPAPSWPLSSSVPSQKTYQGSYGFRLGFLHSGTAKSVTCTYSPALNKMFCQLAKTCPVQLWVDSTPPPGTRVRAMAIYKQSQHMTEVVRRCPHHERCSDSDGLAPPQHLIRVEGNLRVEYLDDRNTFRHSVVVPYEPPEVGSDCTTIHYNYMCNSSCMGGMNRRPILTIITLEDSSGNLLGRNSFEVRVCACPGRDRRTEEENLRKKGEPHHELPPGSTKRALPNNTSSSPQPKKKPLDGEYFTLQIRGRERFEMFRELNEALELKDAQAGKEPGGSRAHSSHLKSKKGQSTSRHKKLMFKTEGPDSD
Sequence of Tumour suppressor p53/oncoprotein Mdm2 (Homo sapiens, UniProt P04637+Q00987) (Q00987 whole entry): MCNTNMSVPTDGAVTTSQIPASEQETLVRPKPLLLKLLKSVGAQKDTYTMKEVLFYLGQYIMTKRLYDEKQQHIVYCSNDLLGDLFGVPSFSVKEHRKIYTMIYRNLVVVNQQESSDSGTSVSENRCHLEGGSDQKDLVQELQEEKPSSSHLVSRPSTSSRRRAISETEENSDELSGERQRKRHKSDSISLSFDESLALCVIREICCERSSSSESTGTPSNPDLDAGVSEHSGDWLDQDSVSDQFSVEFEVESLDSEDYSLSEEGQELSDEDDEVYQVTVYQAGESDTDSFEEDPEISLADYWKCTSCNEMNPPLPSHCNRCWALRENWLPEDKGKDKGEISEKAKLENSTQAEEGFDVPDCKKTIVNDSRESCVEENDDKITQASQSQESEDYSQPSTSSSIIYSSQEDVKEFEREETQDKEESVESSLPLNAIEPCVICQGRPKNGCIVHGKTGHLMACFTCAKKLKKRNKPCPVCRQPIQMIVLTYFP

[7] = biological target: Tumour suppressor protein p53/Mdm4 (Homo sapiens, UniProt P04637+O15151); assay: (§3) Inhibition of p53-MDMX interaction after 1 hr by fluorescence polarization assay; assay type: protein assay
Sequence of Tumour suppressor protein p53/Mdm4 (Homo sapiens, UniProt P04637+O15151) (P04637 whole entry): as the sequence (P04637 whole entry) above
Sequence of Tumour suppressor protein p53/Mdm4 (Homo sapiens, UniProt P04637+O15151) (O15151 whole entry): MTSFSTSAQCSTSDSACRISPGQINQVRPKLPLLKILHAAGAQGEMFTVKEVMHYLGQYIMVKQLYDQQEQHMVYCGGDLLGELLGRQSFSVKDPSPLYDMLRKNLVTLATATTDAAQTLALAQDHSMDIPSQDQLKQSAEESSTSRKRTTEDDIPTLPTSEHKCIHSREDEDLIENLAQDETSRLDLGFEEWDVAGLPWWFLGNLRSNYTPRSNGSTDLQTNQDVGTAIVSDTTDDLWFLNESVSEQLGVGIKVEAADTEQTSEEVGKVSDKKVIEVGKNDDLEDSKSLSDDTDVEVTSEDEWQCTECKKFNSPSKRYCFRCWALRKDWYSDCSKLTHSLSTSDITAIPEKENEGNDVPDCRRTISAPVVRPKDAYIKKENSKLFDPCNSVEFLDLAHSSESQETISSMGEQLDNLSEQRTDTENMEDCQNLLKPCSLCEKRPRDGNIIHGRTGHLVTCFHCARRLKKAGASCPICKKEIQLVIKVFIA

[8] = biological target: Tumour suppressor protein p53/Mdm4 (Homo sapiens, UniProt O15151); assay: as §3; assay type: protein assay
Sequence of Tumour suppressor protein p53/Mdm4 (Homo sapiens, UniProt O15151) (P04637 whole entry): as the sequence (P04637 whole entry) above
Sequence of Tumour suppressor protein p53/Mdm4 (Homo sapiens, UniProt O15151) (O15151 whole entry): as the sequence (O15151 whole entry) above

[9] = Homo sapiens, U2OS, 72 h, read-out: IC50
[10] = Homo sapiens, A549, 72 h, read-out: IC50

Sequence of Tumour suppressor p53/oncoprotein Mdm2 (Homo sapiens, UniProt Q00987) (P04637 whole entry): as the sequence (P04637 whole entry) above
Sequence of Tumour suppressor p53/oncoprotein Mdm2 (Homo sapiens, UniProt Q00987) (Q00987 whole entry): as the sequence (Q00987 whole entry) above

## O=c1c2cnn(-c3ccccc3)c2nc(Cc2ccccc2)n1Cc1ccccc1
[1]
  Ki: 2130 nM

## O=C(C1=C(Nc2ccc(Cl)cc2)C(=O)N(CCCn2ccnc2)C1c1ccc(Br)cc1)c1ccccc1 (stereo not drawn)
[2]; [9]
  IC50: 22.8 µM
[1]
  Ki: 230 nM
[3]; [10]
  IC50: 29.9 µM
[4]
  IC50: 25 µM
[5]
  IC50: 24.8 µM

## O=C(C1=C(O)C(=O)N(CCCn2ccnc2)C1c1ccc(Br)cc1)c1ccccc1[N+](=O)[O-] (stereo not drawn)
[1]
  Ki: 15300 nM

## O=C(C1=C(O)C(=O)N(CCCn2ccnc2)C1c1ccc(Cl)cc1)c1ccccc1 (stereo not drawn)
[1]
  Ki: 23300 nM

## COc1ccc(C2C(C(=O)c3ccccc3)=C(O)C(=O)N2CCCn2ccnc2)cc1 (stereo not drawn)
[6]
  Ki: Not Active

## O=C(C1=C(Nc2ccc(I)cc2)C(=O)N(CCCn2ccnc2)C1c1ccc(Br)cc1)c1ccccc1 (stereo not drawn)
[2]; [9]
  IC50: 12 µM
[1]
  Ki: 270 nM
[3]; [10]
  IC50: 24.5 µM
[4]
  IC50: 19.4 µM
[5]
  IC50: 23.4 µM

## Cc1ccc(C2C(C(=O)c3ccccc3)=C(O)C(=O)N2CCCn2ccnc2)c(C)c1 (stereo not drawn)
[1]
  Ki: 10700 nM

## O=C(C1=C(O)C(=O)N(CCCn2ccnc2)C1c1ccco1)c1ccccc1 (stereo not drawn)
[6]
  Ki: Not Active

## O=C(C1=C(Nc2ccccc2Br)C(=O)N(CCCn2ccnc2)C1c1ccc(Br)cc1)c1ccccc1 (stereo not drawn)
[2]; [9]
  IC50: 16.9 µM
[1]
  Ki: 150 nM
[3]; [10]
  IC50: 20.1 µM
[4]
  IC50: 15.6 µM
[5]
  IC50: 19.6 µM

## O=C(C1=C(O)C(=O)N(CCCn2ccnc2)C1c1ccccn1)c1ccccc1 (stereo not drawn)
[6]
  Ki: Not Active

## O=C(C1=C(Nc2ccc(F)cc2)C(=O)N(CCCn2ccnc2)C1c1ccc(Br)cc1)c1ccccc1 (stereo not drawn)
[2]; [9]
  IC50: 30 µM
[1]
  Ki: 430 nM
[3]; [10]
  IC50: 27.4 µM
[4]
  IC50: 25.4 µM
[5]
  IC50: 32.7 µM

## O=C(C1=C(O)C(=O)N(CCCn2ccnc2)C1c1ccc([N+](=O)[O-])cc1)c1ccccc1 (stereo not drawn)
[1]
  Ki: 700 nM

## O=C(C1=C(Nc2ccc(Br)cc2)C(=O)N(CCCn2ccnc2)C1c1ccc(Br)cc1)c1ccccc1 (stereo not drawn)
[2]; [9]
  IC50: 13 µM
[1]
  Ki: 190 nM
[3]; [10]
  IC50: 22.2 µM
[4]
  IC50: 19.2 µM
[5]
  IC50: 23.8 µM

## O=C(C1=C(Nc2cccc(Br)c2)C(=O)N(CCCn2ccnc2)C1c1ccc(Br)cc1)c1ccccc1 (stereo not drawn)
[2]; [9]
  IC50: 11.9 µM
[1]
  Ki: 150 nM
[3]; [10]
  IC50: 15.8 µM
[4]
  IC50: 11.5 µM
[5]
  IC50: 9.09 µM

## O=C(C1=C(O)C(=O)N(CCCn2ccnc2)C1c1ccc(Cl)nc1)c1ccccc1 (stereo not drawn)
[6]
  Ki: Not Active

## CCCCOC1=C(C(=O)c2ccccc2)C(c2ccc(Br)cc2)N(CCCn2ccnc2)C1=O (stereo not drawn)
[2]; [9]
  IC50: 32.4 µM
[7]
  Ki: Not Active
[1]
  Ki: 470 nM
[3]; [10]
  IC50: 18.5 µM
[4]
  IC50: 17.1 µM
[5]
  IC50: 11.6 µM

## O=C(C1=C(Nc2ccccc2)C(=O)N(CCCn2ccnc2)C1c1ccc(Br)cc1)c1ccccc1 (stereo not drawn)
[2]; [9]
  IC50: 25.7 µM
[1]
  Ki: 140 nM
[3]; [10]
  IC50: 24.1 µM
[4]
  IC50: 21.2 µM
[5]
  IC50: 24.4 µM

## NC1=C(C(=O)c2ccccc2)C(c2ccc(Br)cc2)N(CCCn2ccnc2)C1=O (stereo not drawn)
[2]; [9]
  IC50: 149 µM
[7]
  Ki: Not Active
[1]
  Ki: 48 nM
[3]; a549
  IC50: Not Active
[4]
  IC50: 168 µM
[5]
  IC50: 107 µM

## Cc1ccc(NC2=C(C(=O)c3ccccc3)C(c3ccc(Br)cc3)N(CCCn3ccnc3)C2=O)cc1 (stereo not drawn)
[2]; [9]
  IC50: 24.1 µM
[1]
  Ki: 140 nM
[3]; [10]
  IC50: 29.4 µM
[4]
  IC50: 25.8 µM
[5]
  IC50: 31.9 µM

## O=C(C1=C(O)C(=O)N(CCCn2ccnc2)C1c1ccc(F)cc1)c1ccccc1 (stereo not drawn)
[1]
  Ki: 880 nM

## O=C(C1=C(O)C(=O)N(CCCn2ccnc2)C1c1cccc([N+](=O)[O-])c1)c1ccccc1 (stereo not drawn)
[1]
  Ki: 830 nM

## O=C(C1=C(O)C(=O)N(CCCn2ccnc2)C1c1ccc(Br)cc1)c1ccc(I)cc1 (stereo not drawn)
[1]
  Ki: 3590 nM

## O=C(C1=C(O)C(=O)N(CCCn2ccnc2)C1c1ccc(Br)cc1)c1ccc(F)cc1 (stereo not drawn)
[1]
  Ki: 1460 nM

## O=C(C1=C(NCc2ccccc2)C(=O)N(CCCn2ccnc2)C1c1ccc(Br)cc1)c1ccccc1 (stereo not drawn)
[2]; [9]
  IC50: 32.5 µM
[1]
  Ki: 470 nM
[3]; [10]
  IC50: 52.8 µM
[4]
  IC50: 25.3 µM
[5]
  IC50: 31.6 µM

## O=C(C1=C(O)C(=O)N(Cc2cccnc2)C1c1ccc(Cl)cc1)c1ccccc1 (stereo not drawn)
[1]
  Ki: 570 nM

## Cc1cc(C)cc(C2C(C(=O)c3ccccc3)=C(O)C(=O)N2CCCn2ccnc2)c1 (stereo not drawn)
[1]
  Ki: 910 nM

## O=C(C1=C(O)C(=O)N(CCCn2ccnc2)C1c1ccc(Cl)cc1Cl)c1ccccc1 (stereo not drawn)
[1]
  Ki: 39400 nM

## O=C(C1=C(O)C(=O)N(CCCn2ccnc2)C1c1ccc(Br)cc1)c1ccc([N+](=O)[O-])cc1 (stereo not drawn)
[1]
  Ki: 2540 nM

## O=C(C1=C(O)C(=O)N(CCCn2ccnc2)C1c1ccc(C(F)(F)F)cc1)c1ccccc1 (stereo not drawn)
[1]
  Ki: 810 nM

## CCCCCOC1=C(C(=O)c2ccccc2)C(c2ccc(Br)cc2)N(CCCn2ccnc2)C1=O (stereo not drawn)
[2]; [9]
  IC50: 9.14 µM
[7]
  Ki: Not Active
[1]
  Ki: 340 nM
[3]; [10]
  IC50: 7.29 µM
[4]
  IC50: 10.3 µM
[5]
  IC50: 9.99 µM

## O=C(C1=C(O)C(=O)N(CCCn2ccnc2)C1c1ccc(Br)cc1)c1ccccc1Cl (stereo not drawn)
[6]
  Ki: Not Active

## O=C(C1=C(O)C(=O)N(CCc2ccccc2)C1c1ccc(Br)cc1)c1cccs1 (stereo not drawn)
[1]
  Ki: 12000 nM

## O=C(C1=C(OCc2ccccc2)C(=O)N(CCCn2ccnc2)C1c1ccc(Br)cc1)c1ccccc1 (stereo not drawn)
[7]
  Ki: Not Active
[1]
  Ki: 2070 nM

## c1ccc(CN2CCN(Cc3ccccc3)C2c2cccnc2)cc1
[1]
  Ki: 1760 nM

## O=C(C1=C(Nc2ccc(OC(F)(F)F)cc2)C(=O)N(CCCn2ccnc2)C1c1ccc(Br)cc1)c1ccccc1 (stereo not drawn)
[2]; [9]
  IC50: 11.5 µM
[1]
  Ki: 120 nM
[3]; [10]
  IC50: 20.8 µM
[4]
  IC50: 11.5 µM
[5]
  IC50: 17.9 µM

## CCOc1ccc(NC2=C(C(=O)c3ccccc3)C(c3ccc(Br)cc3)N(CCCn3ccnc3)C2=O)cc1 (stereo not drawn)
[2]; [9]
  IC50: 26.2 µM
[1]
  Ki: 350 nM
[3]; [10]
  IC50: 20.2 µM
[4]
  IC50: 19.9 µM
[5]
  IC50: 30.9 µM

## CCCOC1=C(C(=O)c2ccccc2)C(c2ccc(Br)cc2)N(CCCn2ccnc2)C1=O (stereo not drawn)
[8]
  Ki: 9.32 µM
[1]
  Ki: 6970 nM

## COc1ccc(CCN2C(=O)C(O)=C(C(=O)c3cccs3)C2c2ccc(C)cc2)cc1 (stereo not drawn)
[1]
  Ki: 48800 nM

## O=C(C1=C(O)C(=O)N(CCCn2ccnc2)C1c1ccc2ccccc2c1)c1ccccc1 (stereo not drawn)
[6]
  Ki: Not Active

## O=C(C1=C(O)C(=O)N(CCCn2ccnc2)C1c1ccccc1O)c1ccccc1 (stereo not drawn)
[6]
  Ki: Not Active

## O=C(C1=C(O)C(=O)N(CCCn2ccnc2)C1c1ccc(Br)cc1)c1ccc(Br)cc1 (stereo not drawn)
[1]
  Ki: 24900 nM

## O=C(C1=C(O)C(=O)N(CCCn2ccnc2)C1c1cccc(O)c1)c1ccccc1 (stereo not drawn)
[6]
  Ki: Not Active

## CC(C)(C)c1ccc(C2C(C(=O)c3ccccc3)=C(O)C(=O)N2CCCn2ccnc2)cc1 (stereo not drawn)
[1]
  Ki: 10900 nM

## O=C(C1=C(O)C(=O)N(CCCn2ccnc2)C1c1ccsc1)c1ccccc1 (stereo not drawn)
[6]
  Ki: Not Active

## C[C@@H](NC1=C(C(=O)c2ccccc2)[C@H](c2ccc(Br)cc2)N(CCCn2ccnc2)C1=O)c1ccccc1
[2]; [9]
  IC50: 30.8 µM
[3]; [10]
  IC50: 15.7 µM
[4]
  IC50: 17 µM
[5]
  IC50: 13.2 µM

## O=C(C1=C(O)C(=O)N(CCCn2ccnc2)C1c1ccc(Br)cc1)c1ccccc1 (stereo not drawn)
[2]; u2os
  IC50: Not Active
[7]
  Ki: Not Active
[1]
  Ki: 290 nM
[3]; [10]
  IC50: 73.1 µM
[4]
  IC50: 20 µM
[5]
  IC50: 31.6 µM

## O=C(C1=C(O)C(=O)N(CCCn2ccnc2)C1c1ccc(Cl)cc1)c1ccc2c(c1)OCCO2 (stereo not drawn)
[1]
  Ki: 1370 nM

## O=C(C1=C(O)C(=O)N(CCCn2ccnc2)C1c1cccs1)c1ccccc1 (stereo not drawn)
[6]
  Ki: Not Active

## O=C(CSc1nnc(-c2ccc(O)cc2)n1-c1ccccc1)Nc1ccccc1
[1]
  Ki: 86000 nM

## COc1ccc(C(=O)C2=C(O)C(=O)N(c3nccs3)C2c2ccc(C)cc2)cc1 (stereo not drawn)
[1]
  Ki: 2500 nM

## Cc1ccc(C2C(C(=O)c3ccccc3)=C(O)C(=O)N2CCCn2ccnc2)cc1 (stereo not drawn)
[1]
  Ki: 780 nM

## O=C(C1=C(O)C(=O)N(CCCn2ccnc2)C1c1ccccc1Br)c1ccccc1 (stereo not drawn)
[1]
  Ki: 430 nM

## O=C(C1=C(O)C(=O)N(CCCn2ccnc2)C1c1ccc(Br)cc1)c1ccc(Cl)cc1 (stereo not drawn)
[1]
  Ki: 910 nM

## O=C(C1=C(O)C(=O)N(CCCn2ccnc2)C1c1cccnc1)c1ccccc1 (stereo not drawn)
[6]
  Ki: Not Active
